Screening data as filed in PubChem BioAssay.
Hits are enriched below; roughly 1.8% of the tested compounds scored in any of these assays.
SUMO1 PPI mod: modulators of SUMO1 protein-protein interactions, primary screen, biochemical, uHTS; AID 602429, 2012; 360,000 compounds, 0.33% hits; SUMO1 binding to a labelled peptide, TR-FRET, 1 h; Small ubiquitin-related modifier 1 (Homo sapiens), P63165; inhibition, % at 20 µM; in the data active means inhibition above about 37%
Target sequence (P63165 whole entry, looked up): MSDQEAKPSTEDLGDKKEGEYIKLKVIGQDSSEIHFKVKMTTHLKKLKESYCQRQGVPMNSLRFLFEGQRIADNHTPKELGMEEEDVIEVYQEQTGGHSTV
DNMT1 inh: human DNMT1 methyltransferase inhibitors, primary screen, biochemical, molecular beacon, fluorescence, HinP1I cleavage, uHTS; DNA (cytosine-5)-methyltransferase 1 (Homo sapiens), P26358; 360,000 compounds, 0.83% hits; AID 588458, 2011; inhibition (reported as % activation of signal), % at 10 µM; in the data active means inhibition above about 50%
HKDC1 inh: HKDC1 hexokinase inhibitors, primary screen, biochemical, fluorescence, uHTS; Q2TB90; recombinant HKDC1, G6PDH/diaphorase resazurin coupled fluorescence; inhibition, % at 20 µM; 340,000 compounds, 0.16% hits; AID 493160, 2011;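 active means inhibition above about 35% when tested at 20 µM, limit read from the data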
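Assay system: in-house recombinant HK5 (HKDC1) enzyme. Input: HKDC1 at 5 µg/mL. Medium: Tris pH 8.0 buffer with MgCl2, Tween-20, BSA, BME. Dosing: single 20 µM dose. Schedule: 90 min reaction incubation at room temperature, dark. Signal: resazurin-to-resorufin fluorescence via G6PDH and diaphorase coupling, 525/613 nm. Controls: DMSO-enzyme wells negative, buffer-substituted wells positive.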
LMPTP inh: LMPTP phosphatase inhibitors, primary screen, biochemical, fluorescence intensity, uHTS; Low molecular weight phosphotyrosine protein phosphatase (Homo sapiens), P24666; AID 651560, 2012; recombinant LMPTP-A, OMFP fluorogenic substrate; inhibition, % at 20 µM; 360,000 compounds, 0.22% hits;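 active means compounds that cut the enzyme signal by at least half of the control window in the single-dose screen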
Target sequence (P24666 whole entry, looked up): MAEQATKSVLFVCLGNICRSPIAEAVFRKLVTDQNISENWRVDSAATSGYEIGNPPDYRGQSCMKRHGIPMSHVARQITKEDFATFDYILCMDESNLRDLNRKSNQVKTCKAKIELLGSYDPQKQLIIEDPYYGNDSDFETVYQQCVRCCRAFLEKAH
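test system = LMPTP-A | amount = 0.625 nM LMPTP-A final | reagent = fluorogenic phosphatase substrate OMFP at 400 µM final | incubation = 50 min at room temperature | benchmarks = no-enzyme low control, uninhibited high control | medium = Bis-Tris pH 6.0, DTT, detergent | signal = fluorescence intensity of OMFP turnover product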
Scp1 inh: Scp-1 phosphatase inhibitors, primary screen, biochemical, colorimetric, uHTS | Carboxy-terminal domain RNA polymerase II polypeptide A small phosphatase 1 (Homo … | Recombinant Scp1, phosphopeptide, malachite green phosphate absorbance | inhibition, % at 20 µM | 340,000 compounds, 0.88% hits;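 active means inhibition above about 50% at 20 µM, limit read from the data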
Target sequence (Q9GZU7 76-261 limits assumed): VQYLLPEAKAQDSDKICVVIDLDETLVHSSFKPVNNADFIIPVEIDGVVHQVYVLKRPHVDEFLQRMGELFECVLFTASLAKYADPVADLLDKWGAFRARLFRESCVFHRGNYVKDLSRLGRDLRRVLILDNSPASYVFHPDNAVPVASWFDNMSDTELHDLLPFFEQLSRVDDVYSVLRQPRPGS
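Material: truncated SCP-1 phosphatase (76-261aa) / Buffer or medium: 50 mM Tris acetate pH 5.5, 0.005% Tween-20, 10 mM MgCl2 / Compound dosing: one concentration, 20 µM, with 1.0% DMSO / Incubation: 45 min room-temperature reaction, 5 min colour, 30 min stabiliser / Detection: colorimetric free-phosphate detection, absorbance 630 nm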
STEP block: STEP phosphatase inhibitors, primary screen, biochemical, fluorescence intensity, uHTS | 360,000 compounds, 0.25% hits | recombinant STEP, OMFP fluorogenic substrate | inhibition, % at 20 µM | AID 588621, 2011 | Tyrosine-protein phosphatase non-receptor type 5 (Homo sapiens), P54829;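 active means inhibition at 20 µM, scaled per plate between control wells, above about 37%, limit read from the data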
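material = STEP tyrosine phosphatase | reagent = fluorogenic phosphatase substrate OMFP at 25 µM final | doses = single compound dose of 20 µM, 1% DMSO final | schedule = 20 min reaction, room temperature, in the dark | measured by = fluorescence, 480/540 nm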
DNMT1 inh conf: DNMT1 methyltransferase inhibitor retest, confirmation, biochemical, molecular beacon, fluorescence, single concentration | inhibition, % at 10 µM | DNMT1 molecular beacon HinP1I cleavage | shares compounds with DNMT1 inh | 2,300 compounds, 8% hits;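 active means average inhibition of at least 30% in the single-concentration confirmation test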
DNMT1 interf: beacon fluorescence artifact counter-screen; shares compounds with DNMT1 inh; DNMT1 molecular beacon spectral interference counterscreen, fluorescence 485/520; activation (fluorescence interference), % at 10 µM; 2,300 compounds, 1% hits; AID 602387;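 active means activation of at least 30% at 10 µM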;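 further: DNMT1 catalytic domain with a HinP1I cleavage step and a FAM/dabcyl DNA beacon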
Large screens that a line does not name were inactive (follow-up assays come after a bar, where shown).

Cc1cccc(Cl)c1OCCCn1ccnc1	DNMT1 inh 67 | DNMT1 inh conf inactive | DNMT1 interf inactive
CC(C)c1ccc(S(=O)(=O)N2CCN(CC(=O)Nc3ccc(Cl)cc3F)CC2)cc1	none
O=C(N/N=C/c1cc(Br)c(O)c(Br)c1)c1cccc(C(F)(F)F)c1	DNMT1 inh 74 | DNMT1 inh conf inactive | DNMT1 interf inactive
Cc1cc(/C=C2\SC(=S)NC2=O)c(C)n1C	SUMO1 PPI mod 43, DNMT1 inh 92 | DNMT1 inh conf inactive | DNMT1 interf inactive
CC(C)c1ccc(NC(=O)C2C3C=CC(CC3)C2C(=O)O)cc1 (stereo not drawn)	none
COC(=O)[C@H](Cc1ccccc1)N1C/C=C\COc2c(Cl)cc(Cl)cc2S1(=O)=O	DNMT1 inh 82 | DNMT1 inh conf inactive | DNMT1 interf inactive
CCc1ccc(N(CC(=O)NC(C)(C)C)C(=O)CCC(=O)Nc2ccccn2)cc1	DNMT1 inh 60 | DNMT1 inh conf inactive | DNMT1 interf inactive
Oc1c(CN2CCOCC2)cc(CN2CCOCC2)cc1CN1CCOCC1	DNMT1 inh 87 | DNMT1 inh conf inactive | DNMT1 interf inactive
Cc1ccc(C)n1/N=C1/NC(=O)CS1	DNMT1 inh 90 | DNMT1 inh conf inactive | DNMT1 interf inactive
O=C(NC(=S)Nc1ccc2oc(-c3cccnc3)nc2c1)c1cccc(Cl)c1	none
CCOC(=O)C1=CCN(S(=O)(=O)c2ccc(F)cc2)C1c1ccc(Cl)c(Cl)c1 (stereo not drawn)	none (no result: DNMT1 inh, HKDC1 inh, Scp1 inh, STEP block)
Cc1ccsc1/C=N/N=C/c1sccc1C	DNMT1 inh 56 | DNMT1 inh conf inactive | DNMT1 interf inactive
COc1cc2nc(CN3CCC(C(O)(c4ccccc4)c4ccccc4)CC3)[nH]c(=O)c2cc1OC	none
COc1ccc(N2CCN(C(CNC(=O)C(=O)NCCc3c[nH]c4ccccc34)c3ccco3)CC2)cc1 (stereo not drawn)	DNMT1 inh 78 | DNMT1 inh conf inactive | DNMT1 interf inactive
C=CCn1c(C)cc(C(=O)Cn2ncc(Cl)c(Cl)c2=O)c1C	DNMT1 inh 103 | DNMT1 inh conf inactive | DNMT1 interf inactive
CCOC(=O)c1c(NC(C)=O)sc2c(OCCN(CC)CC)c(Br)ccc12	none
Cc1cc(C(=O)CSc2nnc(-c3cccs3)n2Cc2ccccc2)c(C)n1C	none
COc1cc(OC)cc(-c2c(-c3cccs3)c3cc(-c4ccc(C(N)=O)cc4)ccc3n2C)c1	DNMT1 inh 54 | DNMT1 inh conf inactive | DNMT1 interf inactive
O=C1NC(=O)C2(CCCCCCC2)N1	none
CC(=O)c1ccc(OC2(C)CCN(Cc3cc4ccccc4[nH]3)C2)cc1 (stereo not drawn)	DNMT1 inh 91 (no result: HKDC1 inh, Scp1 inh) | DNMT1 inh conf inactive | DNMT1 interf inactive
COc1ccc(NC(=S)NCc2cccnc2)cc1	DNMT1 inh 89 | DNMT1 inh conf inactive | DNMT1 interf inactive
Cc1ccc(-c2csc3ncn(CC#N)c(=O)c23)cc1	none | DNMT1 inh conf inactive | DNMT1 interf inactive
COc1ccc(CCn2c(C3CCCCC3)nc3c(c(=O)c4ccccc4n3C)c2=O)cc1OC	SUMO1 PPI mod 41, DNMT1 inh 63 | DNMT1 inh conf inactive | DNMT1 interf inactive
CCC1(C)COC(C)(CC(=O)NNC(=O)Nc2ccccc2)OC1 (stereo not drawn)	DNMT1 inh 81 | DNMT1 inh conf inactive | DNMT1 interf inactive
O=C1/C(=C/c2ccco2)Oc2c1ccc(O)c2CN1CCCCC1	DNMT1 inh 79 | DNMT1 inh conf inactive | DNMT1 interf inactive
CCC(CCCO)CCC[C@H](C)CCC1OCCO1 (stereo partly drawn)	DNMT1 inh 59 | DNMT1 inh conf inactive | DNMT1 interf inactive
Cc1cc2oc(=O)cc(CN3CCN(c4ccc(Cl)c(Cl)c4)CC3)c2cc1Cl	none (no result: HKDC1 inh, Scp1 inh)
COc1ccc(C)cc1N(CC(=O)NCCSCc1ccco1)S(=O)(=O)c1ccc(C)cc1	none
COc1cccc(S(=O)(=O)NCc2ccc(C(=O)N3CCN(C)CC3)cc2)c1	none
O=C(O)c1ccccc1NS(=O)(=O)c1ccc(NN=Cc2ccccc2F)c([N+](=O)[O-])c1	none
Cc1ccc(CN(CC(=O)NCCc2ccccc2)C(=O)c2csnn2)cc1	none
CCc1nc2c(c(=O)c3ccccc3n2C)c(=O)n1C1CCCCCC1	none
O=S(=O)(NC1=NCCCCC1)c1ccc(Cl)cc1Cl	none
Cc1ccc(C(=O)NCC(=O)N2CCN(c3ccccc3O)CC2)s1	none (no result: HKDC1 inh, Scp1 inh)
CC(N)C(=O)NC(CO)C(O)C(N)C=O (stereo not drawn)	none
CCCCn1c(-c2ccc(Cl)c(Cl)c2)nc2cc3[nH]c(=O)c(C(C)C)nc3cc21	DNMT1 inh 53 | DNMT1 inh conf inactive | DNMT1 interf inactive
CCCN(C(=O)COC(=O)COc1c(C)cccc1C)c1c(N)n(Cc2ccccc2)c(=O)[nH]c1=O	none
Cc1cccc(-n2cnc3cc(C(=O)N4CCc5ccccc54)ccc32)c1	none
Brc1ccc(C2=Nn3c(nnc3-c3cccnc3)SC2)s1	DNMT1 inh 62 | DNMT1 inh conf inactive | DNMT1 interf inactive
O=C(/C=C/c1ccc(Cl)c(Cl)c1)NC1=NCCS1	none
C=CCC[C@@H](Cc1ccc(F)cc1)C(=O)O[C@H](CNC(=O)[C@@H](CC=C)CC(=O)N[C@H](CO)Cc1ccccc1)c1ccccc1	DNMT1 inh 83 | DNMT1 inh conf inactive | DNMT1 interf inactive
Cc1cc(NC(=O)CSc2nc3sc4c(c3c(=O)n2C)CCCC4)no1	DNMT1 inh 56 | DNMT1 inh conf inactive | DNMT1 interf inactive
O=C(NCc1ccncc1)C(=O)NCC1OCCN1S(=O)(=O)c1ccccc1 (stereo not drawn)	none (no result: HKDC1 inh, Scp1 inh)
